Test results published in ChEMBL document CHEMBL3297742, “Tetrahydronaphthyridine and dihydronaphthyridinone ethers as positive allosteric modulators of the metabotropic glutamate receptor 5 (mGlu₅)” (J Med Chem, 2014).

What was measured:
Rattus norvegicus [1] = test: Toxicity in Sprague-Dawley rat assessed as autonomic nervous system deficit at 100 mg/kg, po measured up to 4 hrs by irwin neurological test; type: organism-based; design: dose 100 mg/kg, route oral; settings: in vivo
Procedure, shortened: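 Male Sprague–Dawley rats (250–300 g) scored at baseline, then given vehicle (20% HP-β-CD) or 100 mg/kg po (n = 6 each). Modified Irwin battery repeated at 30 min, 1 h and 4 h; each end point scored 0, 1 or 2; significance taken at p ≤ 0.05.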

[2] = target: Metabotropic glutamate receptor 4 (Rattus norvegicus, UniProt P31423); test: Positive allosteric modulator activity at rat mGlu4 receptor expressed in HEK293 cells assessed as glutamate-induced GIRK channel-mediated thallium flux treated 140s prior to gluatamate challenge by fluorescence analysis; type: cell-based
Procedure, shortened: (§1)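 HEK293-GIRK cells expressing rat mGlu2, 3, 4, 6, 7 or 8, 15000 cells/well. Vehicle or 10 µM compound added, then 140 s later a glutamate CRC (L-AP4 for mGlu7) in thallium buffer (12 mM thallium sulfate, 10 mM HEPES). Thallium flux through GIRK read by fluorescence.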

[3] = target: Metabotropic glutamate receptor 6 (Rattus norvegicus, UniProt P35349); test: Positive allosteric modulator activity at rat mGlu6 receptor expressed in HEK293 cells assessed as glutamate-induced GIRK channel-mediated thallium flux treated 140s prior to gluatamate challenge by fluorescence analysis; type: cell-based; procedure, shortened: as §1
Cytochrome P450 2D6 = Cytochrome P450 2D6 (Homo sapiens, UniProt P10635); test: Inhibition of CYP2D6 in human liver microsomes; type: ADME
Procedure, shortened: (§2)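 CYP1A2, 2C9, 2D6 and 3A4 inhibition measured together in a cocktail assay with human liver microsomes and known probe substrates; IC50 determined.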

Cytochrome P450 3A4 = Cytochrome P450 3A4 (Homo sapiens, UniProt P08684); test: Inhibition of CYP3A4 in human liver microsomes; type: ADME; procedure, shortened: as §2
[4] = Kinetic solubility of the compound in buffer at pH 7.4; type: physicochemical
Procedure, shortened: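 Kinetic aqueous solubility measured in buffers at pH 2, 4 and 7.4.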

[5] = Half life in rat at 1 mg/kg, iv and 10 mg/kg, po; type: ADME, organism-based; settings: in vivo
Procedure, shortened: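 Rat pharmacokinetics with 1 mg/kg IV and 10 mg/kg PO dosing; oral arm given in 0.5% methyl cellulose (1 mg/mL, noncrossover) to male Sprague–Dawley rats.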

Rattus norvegicus [6] = test: AUC (0 to 24 hrs) in Sprague-Dawley rat plasma at 10 mg/kg, po; type: ADME, organism-based; design: time < 24 hr, dose 10 mg/kg, route oral; settings: in vivo
[7] = Tmax in Sprague-Dawley rat at 10 mg/kg, po; type: ADME, organism-based; design: dose 10 mg/kg, route oral; settings: in vivo
Rattus norvegicus [8] = test: Reversal of amphetamine-induced hyperlocomotion in Sprague-Dawley rat at 56.6 mg/kg, po administered for 30 mins prior to amphetamine challenge for 60 mins; type: functional
Procedure, shortened: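 Male Sprague–Dawley rats (250–375 g), food-deprived the evening before, were habituated 30 min in locomotor chambers. They were then dosed po with vehicle (20% HP-β-CD in water, pH 6–7, max 10 mL/kg) or test article, followed 30 min later by amphetamine 1 mg/kg sc, n = 6–8 per group. Photobeam breaks were counted per 5 min over 120 min. Percent reversal used t = 60–120 totals versus the vehicle + amphetamine group, reported as mean ± SE.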

[9] = Drug uptake in Sprague-Dawley rat brain at 56.6 mg/kg, po after 1.5 hrs by LC-MS/MS analysis; type: ADME, organism-based; design: dose 56.6 mg/kg, route oral; settings: read-out: Drug uptake
Procedure, shortened: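 Male Sprague–Dawley rats (250–375 g), fasted overnight, were dosed orally at 56.6 mg/kg in 20% HP-β-cyclodextrin (pH 6–7) during an amphetamine hyperlocomotion screen. Brain and plasma were taken at 1.5 h. Brain was homogenized in 70:30 2-propanol:water, and samples were diluted in acetonitrile with 50 nM carbamazepine internal standard. Analysis was C18 gradient LC-ESI-MS/MS against a standard curve.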

Chain of Cytochrome P450 2D6 (P10635 whole entry): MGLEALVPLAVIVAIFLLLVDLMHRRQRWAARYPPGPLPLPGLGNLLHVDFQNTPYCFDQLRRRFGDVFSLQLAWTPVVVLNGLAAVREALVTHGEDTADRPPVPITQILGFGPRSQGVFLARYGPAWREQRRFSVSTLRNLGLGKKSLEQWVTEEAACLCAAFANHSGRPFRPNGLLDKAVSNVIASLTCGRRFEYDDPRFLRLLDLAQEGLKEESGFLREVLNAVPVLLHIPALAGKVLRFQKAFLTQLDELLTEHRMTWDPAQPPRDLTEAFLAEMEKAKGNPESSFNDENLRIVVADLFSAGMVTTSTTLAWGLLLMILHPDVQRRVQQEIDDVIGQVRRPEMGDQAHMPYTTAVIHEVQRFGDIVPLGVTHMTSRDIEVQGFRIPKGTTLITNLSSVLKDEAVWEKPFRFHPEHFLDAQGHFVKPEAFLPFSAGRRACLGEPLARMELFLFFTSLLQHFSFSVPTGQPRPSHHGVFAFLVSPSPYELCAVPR
Chain of Metabotropic glutamate receptor 4 (P31423 whole entry): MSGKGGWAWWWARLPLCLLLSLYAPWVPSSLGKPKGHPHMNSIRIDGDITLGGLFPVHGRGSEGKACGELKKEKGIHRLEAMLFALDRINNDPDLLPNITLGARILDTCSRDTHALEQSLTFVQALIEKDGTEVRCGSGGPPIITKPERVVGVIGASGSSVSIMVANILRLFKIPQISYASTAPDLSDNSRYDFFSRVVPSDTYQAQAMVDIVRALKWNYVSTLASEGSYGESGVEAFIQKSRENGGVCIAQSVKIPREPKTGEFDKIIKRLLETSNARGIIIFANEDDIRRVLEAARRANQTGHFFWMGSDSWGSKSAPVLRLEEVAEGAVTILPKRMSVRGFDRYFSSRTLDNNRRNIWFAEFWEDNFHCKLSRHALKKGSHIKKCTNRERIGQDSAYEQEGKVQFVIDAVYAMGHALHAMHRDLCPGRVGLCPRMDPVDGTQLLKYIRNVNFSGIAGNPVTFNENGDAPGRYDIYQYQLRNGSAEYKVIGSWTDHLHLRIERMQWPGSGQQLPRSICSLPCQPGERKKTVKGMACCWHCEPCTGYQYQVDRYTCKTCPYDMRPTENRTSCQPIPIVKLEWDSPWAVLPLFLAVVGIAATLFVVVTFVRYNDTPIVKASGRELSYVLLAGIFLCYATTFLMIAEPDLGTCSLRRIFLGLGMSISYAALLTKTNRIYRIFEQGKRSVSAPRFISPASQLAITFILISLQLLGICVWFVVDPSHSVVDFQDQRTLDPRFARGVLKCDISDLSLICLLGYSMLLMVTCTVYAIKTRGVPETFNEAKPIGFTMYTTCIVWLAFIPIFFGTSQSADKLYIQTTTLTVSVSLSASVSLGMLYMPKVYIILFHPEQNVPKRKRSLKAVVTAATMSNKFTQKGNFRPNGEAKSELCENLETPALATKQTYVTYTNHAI
Chain of Cytochrome P450 3A4 (P08684 whole entry): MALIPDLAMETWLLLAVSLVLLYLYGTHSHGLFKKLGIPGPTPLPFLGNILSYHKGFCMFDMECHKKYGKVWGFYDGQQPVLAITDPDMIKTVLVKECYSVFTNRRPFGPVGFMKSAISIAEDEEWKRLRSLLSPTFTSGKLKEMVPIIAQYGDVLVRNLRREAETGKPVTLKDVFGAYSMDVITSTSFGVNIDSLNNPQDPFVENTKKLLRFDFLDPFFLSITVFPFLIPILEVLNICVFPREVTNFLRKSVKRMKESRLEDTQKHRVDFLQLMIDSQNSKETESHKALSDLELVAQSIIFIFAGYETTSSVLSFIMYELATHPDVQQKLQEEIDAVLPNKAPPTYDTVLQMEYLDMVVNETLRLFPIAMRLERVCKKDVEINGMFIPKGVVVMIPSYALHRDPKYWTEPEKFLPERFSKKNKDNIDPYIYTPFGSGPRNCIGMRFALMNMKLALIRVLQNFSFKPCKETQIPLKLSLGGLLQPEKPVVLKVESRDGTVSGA
Chain of Metabotropic glutamate receptor 6 (P35349 whole entry): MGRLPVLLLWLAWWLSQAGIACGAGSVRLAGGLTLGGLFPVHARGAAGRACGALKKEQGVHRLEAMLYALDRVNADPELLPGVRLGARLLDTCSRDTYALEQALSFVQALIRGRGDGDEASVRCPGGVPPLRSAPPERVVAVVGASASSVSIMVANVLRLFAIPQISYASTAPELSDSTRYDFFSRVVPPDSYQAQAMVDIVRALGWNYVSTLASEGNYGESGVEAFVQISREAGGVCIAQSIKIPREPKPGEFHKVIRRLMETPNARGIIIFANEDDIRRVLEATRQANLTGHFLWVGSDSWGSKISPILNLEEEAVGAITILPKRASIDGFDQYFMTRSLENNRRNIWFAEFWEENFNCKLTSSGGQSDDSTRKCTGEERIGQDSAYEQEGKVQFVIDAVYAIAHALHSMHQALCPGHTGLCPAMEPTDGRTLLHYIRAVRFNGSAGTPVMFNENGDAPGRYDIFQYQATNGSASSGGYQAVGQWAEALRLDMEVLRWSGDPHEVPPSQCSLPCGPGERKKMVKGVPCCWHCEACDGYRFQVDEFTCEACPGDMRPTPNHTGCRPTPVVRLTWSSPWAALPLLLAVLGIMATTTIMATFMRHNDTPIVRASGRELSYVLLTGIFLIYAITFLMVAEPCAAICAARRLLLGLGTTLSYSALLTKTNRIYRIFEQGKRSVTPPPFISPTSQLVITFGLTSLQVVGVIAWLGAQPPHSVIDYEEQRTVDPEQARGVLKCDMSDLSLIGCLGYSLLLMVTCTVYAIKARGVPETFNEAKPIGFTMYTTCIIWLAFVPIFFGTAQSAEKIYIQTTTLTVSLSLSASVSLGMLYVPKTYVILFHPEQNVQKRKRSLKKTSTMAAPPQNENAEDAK

## O=C1NCCc2nc(OCc3cccc(F)c3)ccc21
Rattus norvegicus [1]
  Activity: Non-toxic
[2]
  EC50: > 10 µM
[3]
  EC50: > 10 µM
Cytochrome P450 2D6
  IC50: > 30 µM
Cytochrome P450 3A4
  IC50: > 30 µM
[4]
  Kinetic_solubility: 28 µM
[5]
  half-life: 18 min
Rattus norvegicus [6]
  AUC: 6.2 µM·h
[7]
  Tmax: 30 min
Rattus norvegicus [8]
  inhibition in vivo at 56.6 mg/kg: > 30%
[9]
  concentration at 1.5 h: 16.6 µM
